# Assay results from ChEMBL document CHEMBL4680084, “New β-Lactam Derivatives Modulate Cell Adhesion and Signaling Mediated by RGD-Binding and Leukocyte Integrins” (J Med Chem, 2016).
# Calls of active or inactive are those of the source. The rule behind the calls is not given here.
# Experiments:
# [1] = target: T1, Integrin alpha-IIb/beta-3 (Homo sapiens, UniProt P05106+P08514); assay: Inhibition of fibrinogen binding to alpha2bbeta3 isolated from human HEL cells incubated for 1 hr by […] competitive solid-phase binding assay
# [2] = target: T2, Integrin alpha-5/beta-1 (Homo sapiens, UniProt P05556+P08648); assay: Inhibition of fibronectin binding to alpha5beta1 isolated from human K562 cells incubated for 1 hr by […] competitive solid-phase binding assay; format: tissue-based
# How it was run: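 Plates coated overnight at 4 °C in carbonate buffer pH 9.6 with fibronectin 0.5 µg/mL (αvβ3, αvβ6, α5β1), fibrinogen 10 µg/mL (αIIbβ3, αvβ5) or ICAM-1 (αLβ2). Blocked 1 h in buffer containing Ca/Mg/Mn 1 mM each and 1% BSA. Purified integrin (3–10 µg/mL) incubated with compound (10⁻⁴–10⁻¹⁰ M) 1 h at room temperature. Bound integrin detected with primary antibody then AlexaFluor488 secondary, Ex485/Em535. Duplicate, at least three repeats.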
# [3] = test system: SK-MEL-24; assay: Toxicity in human SK-MEL-24 cells assessed as induction of cell necrosis and/or apoptosis incubated for 3 hrs by annexin V-PE and 7-AAD staining based by flow cytometry; settings: sk-mel-24, 3 h
# How it was run: (§1)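 After 3 h incubation, cells resuspended in complete medium and stained with annexin V-PE/7-AAD reagent for 20 min at room temperature in the dark. Flow cytometry sorted cells into viable, early apoptotic and late apoptotic/necrotic populations.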
# [4] = test system: MCF7; assay: Toxicity in human MCF7 cells assessed as induction of cell necrosis and/or apoptosis incubated for 3 hrs by annexin V-PE and 7-AAD staining based by flow cytometry; settings: mcf7, 3 h; how it was run: as §1
# [5] = test system: HT-29; assay: Toxicity in human HT-29 cells assessed as induction of cell necrosis and/or apoptosis incubated for 3 hrs by annexin V-PE and 7-AAD staining based by flow cytometry; settings: ht-29, 3 h; how it was run: as §1
# [6] = test system: K562; assay: Toxicity in human K562 cells assessed as induction of cell necrosis and/or apoptosis incubated for 3 hrs by annexin V-PE and 7-AAD staining based by flow cytometry; settings: k562, 3 h; how it was run: as §1
# [7] = test system: HEL; assay: Toxicity in human HEL cells assessed as induction of cell necrosis and/or apoptosis incubated for 3 hrs by annexin V-PE and 7-AAD staining based by flow cytometry; how it was run: as §1
# [8] = target: T3, Integrin alpha-V/beta-5 (Homo sapiens, UniProt P06756+P18084); assay: Agonist activity at alphaVbeta5 in human MCF7 cells assessed as increase in cell adhesion to fibrinogen pre-incubated for 30 mins before fibrinogen and further incubated for 1 hr by nitrophenyl-N-acetyl-beta-D-glucosaminide substrate based chromogenic assay
# How it was run: (§2)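 Compound or methanol vehicle pre-incubated with cells for 30 min at room temperature. Cells then plated on wells coated overnight at 4 °C with fibronectin 10 µg/mL (SK-MEL-24, K562, HT-29) or fibrinogen 10 µg/mL (MCF7, HEL). Seeding was 50,000 cells/well, or 100000 for HEL. Adhesion ran 1 h at room temperature. Wells washed with 1% BSA/PBS. Adherent cells read by hexosaminidase substrate, absorbance 405 nm. Quadruplicate, at least three repeats.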
# [9] = target: T4, Integrin alpha-V/beta-6 (Homo sapiens, UniProt P06756+P18564); assay: Agonist activity at alphaVbeta6 in human HT-29 cells assessed as increase in cell adhesion to fibronectin pre-incubated for 30 mins before fibronectin and further incubated for 1 hr by nitrophenyl-N-acetyl-beta-D-glucosaminide substrate based chromogenic assay; how it was run: as §2
# [10] = target: T5, Integrin alpha-4/beta-1 (Homo sapiens, UniProt P05556+P13612); assay: Agonist activity at alpha4beta1 in human Jurkat E6.1 cells assessed as increase in cell adhesion to VCAM1 pre-incubated for 30 mins before VCAM1 and further incubated for 30 mins by […]; format: cell-based
# How it was run: (§3)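 Jurkat E6.1 cells labelled with CellTracker green CMFDA (12.5 µM, 30 min, 37 °C), washed, then pre-incubated 30 min at 37 °C with compound or methanol. Plated at 500,000/well on VCAM-1 (α4β1) or ICAM-1 (αLβ2) coated wells (5 µg/mL) for 30 min at 37 °C. Cells lysed in 0.5% Triton X-100; fluorescence read Ex485/Em535. Quadruplicate, at least three repeats.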
# [11] = target: T1, Integrin alpha-IIb/beta-3; assay: Agonist activity at alpha2bbeta3 in human HEL cells assessed as increase in cell adhesion to fibrinogen pre-incubated for 30 mins before fibrinogen and further incubated for 1 hr by nitrophenyl-N-acetyl-beta-D-glucosaminide substrate based chromogenic assay
# How it was run: as §2, with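 “BSA/PBS.” for “BSA/PBS. Adherent cells read by hexosaminidase substrate, absorbance 405 nm.”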
# [12] = target: T1, Integrin alpha-IIb/beta-3; assay: Antagonist activity at alpha2bbeta3 in human HEL cells assessed as reduction in cell adhesion to fibrinogen pre-incubated for 30 mins before fibrinogen and further incubated for 1 hr by nitrophenyl-N-acetyl-beta-D-glucosaminide substrate based chromogenic assay
# How it was run: as §2, with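 “BSA/PBS.” for “BSA/PBS. Adherent cells read by hexosaminidase substrate, absorbance 405 nm.”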
# [13] = target: T5, Integrin alpha-4/beta-1; assay: Antagonist activity at alpha4beta1 in human Jurkat E6.1 cells assessed as reduction in cell adhesion to VCAM1 pre-incubated for 30 mins before VCAM1 and further incubated for 30 mins by […]; format: cell-based
# [14] = target: T6, Integrin alpha-L/beta-2 (LFA-1) (Homo sapiens, UniProt P05107+P20701); assay: Antagonist activity at alphaLbeta2 in human Jurkat E6.1 cells assessed as reduction in cell adhesion to ICAM1 pre-incubated for 30 mins before ICAM1 and further incubated for 30 mins by […]; format: cell-based; how it was run: as §3
# [15] = target: T7, Integrin alpha-V/beta-3 (Homo sapiens, UniProt P05106+P06756); assay: Inhibition of fibronectin binding to human recombinant alphaVbeta3 expressed in HEK293 cells incubated for 1 hr by […] competitive solid-phase binding assay; format: cell-based
# [16] = target: T3, Integrin alpha-V/beta-5; assay: Inhibition of fibrinogen binding to alphaVbeta5 isolated form human mCf7 cells incubated for 1 hr by […] competitive solid-phase binding assay
# [17] = target: T4, Integrin alpha-V/beta-6; assay: Inhibition of fibronectin binding to alphaVbeta6 isolated form human HT-29 cells incubated for 1 hr by […] competitive solid-phase binding assay; format: tissue-based
# [18] = target: T5, Integrin alpha-4/beta-1; assay: Inhibition of fibronectin binding to […] isolated from human Jurkat E6.1 cells incubated for 1 hr by scintillation-proximity assay based competitive solid-phase binding assay; format: tissue-based
# [19] = target: T7, Integrin alpha-V/beta-3; assay: Agonist activity at alphaVbeta3 in human SK-MEL-24 cells assessed as increase in cell adhesion to fibronectin at 2 to 10 ug/ml pre-incubated for 30 mins and further incubated for 1 hr by nitrophenyl-N-acetyl-beta-D-glucosaminide substrate based chromogenic assay; settings: filed as agonist, dose 2-10 µg/ml, time 90.0 min
# [20] = target: T7, Integrin alpha-V/beta-3; assay: (§4) Agonist activity at alphaVbeta3 in human SK-MEL-24 cells assessed as increase in cell adhesion to fibronectin at 10 ug/ml pre-incubated for 30 mins and further incubated for 1 hr in presence of in presence of integrin antagonist c(-RGDfV) by nitrophenyl-N-acetyl-beta-D-glucosaminide substrate based chromogenic assay; settings: dose 10.0 µg/ml, time 90.0 min
# [21] = target: T7, Integrin alpha-V/beta-3; assay: as §4, with “of neutralizing antibody against the alphaV” for “of in presence of”, “integrin subunit” for “integrin antagonist c(-RGDfV)”; settings: dose 10.0 µg/ml, time 90.0 min
# [22] = target: T7, Integrin alpha-V/beta-3; assay: Agonist activity at alphaVbeta3 in human SK-MEL-24 cells assessed as increase in cell adhesion to fibronectin pre-incubated for 30 mins before fibronectin and further incubated for 1 hr by nitrophenyl-N-acetyl-beta-D-glucosaminide substrate based chromogenic assay; how it was run: as §2
# [23] = target: T7, Integrin alpha-V/beta-3; assay: Antagonist activity at alphaVbeta3 in human SK-MEL-24 cells assessed as reduction in cell adhesion to fibronectin pre-incubated for 30 mins before fibronectin and further incubated for 1 hr by nitrophenyl-N-acetyl-beta-D-glucosaminide substrate based chromogenic assay
# How it was run: as §2, with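 “BSA/PBS.” for “BSA/PBS. Adherent cells read by hexosaminidase substrate, absorbance 405 nm.”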
# [24] = target: T3, Integrin alpha-V/beta-5; assay: Antagonist activity at alphaVbeta5 in human MCF7 cells assessed as reduction in cell adhesion to fibrinogen pre-incubated for 30 mins before fibrinogen and further incubated for 1 hr by nitrophenyl-N-acetyl-beta-D-glucosaminide substrate based chromogenic assay
# How it was run: as §2, with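 “BSA/PBS.” for “BSA/PBS. Adherent cells read by hexosaminidase substrate, absorbance 405 nm.”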
# [25] = target: T4, Integrin alpha-V/beta-6; assay: Antagonist activity at alphaVbeta6 in human HT-29 cells assessed as reduction in cell adhesion to fibronectin pre-incubated for 30 mins before fibronectin and further incubated for 1 hr by nitrophenyl-N-acetyl-beta-D-glucosaminide substrate based chromogenic assay
# How it was run: as §2, with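 “BSA/PBS.” for “BSA/PBS. Adherent cells read by hexosaminidase substrate, absorbance 405 nm.”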
# [26] = target: T2, Integrin alpha-5/beta-1; assay: Antagonist activity at alpha5beta1 in human K562 cells assessed as reduction in cell adhesion to fibronectin pre-incubated for 30 mins before fibronectin and further incubated for 1 hr by nitrophenyl-N-acetyl-beta-D-glucosaminide substrate based chromogenic assay; how it was run: as §2
# [27] = target: T6, Integrin alpha-L/beta-2 (LFA-1); assay: Agonist activity at alphaLbeta2 in human Jurkat E6.1 cells assessed as increase in cell adhesion to ICAM1 pre-incubated for 30 mins before ICAM1 and further incubated for 30 mins by […]; format: cell-based; how it was run: as §3
# [28] = target: T5, Integrin alpha-4/beta-1; assay: Antagonist activity at alpha4beta1 in human Jurkat E6.1 cells assessed as reduction in VCAM-1 induced ERK1/2 phosphorylation at 1 to 100 nM by Western blot analysis; format: cell-based; settings: filed as antagonist, dose 1-100 nM
# [29] = target: T5, Integrin alpha-4/beta-1; assay: Antagonist activity at alpha4beta1 in human Jurkat E6.1 cells assessed as reduction in exposure of HUTS-21 epitope measured by mAb binding; format: cell-based; settings: filed as antagonist
# How it was run: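 Jurkat E6.1 cells at 10⁶/mL in 1% BSA/HBSS incubated 30 min at 37 °C with compound. PE-labelled HUTS-21 mAb then added for 45 min at room temperature. Cells washed, 10,000 analysed by flow cytometry. MFI corrected to isotype control set to 0. Four independent experiments in duplicate.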
SMILES,IC50 [1] [nM],IC50 [2] [nM],Activity [3],Activity [4],Activity [5],Activity [6],Activity [7],EC50 [8] [nM],EC50 [9] [nM],EC50 [11] [nM],IC50 [12] [nM],IC50 [13] [nM],IC50 [14] [nM],IC50 [15] [nM],IC50 [16] [nM],IC50 [17] [nM],IC50 [18] [nM],other results
NCc1ccc(NC(=O)N2C(=O)CC2CC(=O)O)cc1.O=C(O)C(F)(F)F (stereo unspecified),> 1000,5.5,Non-Toxic,Non-Toxic,Non-Toxic,Non-Toxic,Non-Toxic,5.09,167,> 5000,> 5000,> 5000,2410,5.6,3.8,80.5,> 1000,EC50 [10]: > 5000 nM; Activity [19]: Dose-dependent effect; Activity [20]: inactive; Activity [21]: inactive
Nc1ccc(CNC(=O)N2C(=O)C[C@H]2C(=O)O)cc1.O=C(O)C(F)(F)F,> 1000,331,Non-Toxic,Non-Toxic,Non-Toxic,Non-Toxic,Non-Toxic,> 5000,> 5000,> 5000,> 5000,8.8,> 5000,> 1000,> 1000,> 1000,7.6,EC50 [22]: > 5000 nM; IC50 [23]: > 5000 nM; IC50 [24]: > 5000 nM; IC50 [25]: > 5000 nM; IC50 [26]: 525 nM; EC50 [27]: > 5000 nM; Activity [28]: Dose-dependent effect; Activity [29]: Dose-dependent effect
